# In ChEMBL document CHEMBL4373642, “Fluoroquinolone-derived fluorescent probes for studies of bacterial penetration and efflux” (Medchemcomm, 2019):
# Legend:
# [1] = system: Pseudomonas aeruginosa; experiment: Antibacterial activity against Pseudomonas aeruginosa ATCC 27853 assessed as reduction in bacterial growth incubated for 18 to 24 hrs by broth microdilution method; assay type: functional
# Outline: (§1)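 Bacteria grown overnight in cation-adjusted Mueller Hinton broth (CAMHB) at 37 °C, diluted 50-fold and grown 1.5–3 h to mid-log, then inoculated at 5×10^5 CFU mL^-1. Two-fold serial dilutions gave final 0.0039–64 μg mL^-1, plated in duplicate. Incubated 37 °C for 18–24 h.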
# [2] = system: Acinetobacter baumannii; experiment: Antibacterial activity against Acinetobacter baumannii ATCC 19606 assessed as reduction in bacterial growth incubated for 18 to 24 hrs by broth microdilution method; assay type: functional; conditions: ATCC 19606 = CIP 70.34 = JCM 6841
# Outline: as §1, with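 “h. MIC was the lowest concentration with no visible growth (n ≥ 3).” for “h.”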
# [3] = system: Enterococcus faecium; experiment: Antibacterial activity against Enterococcus faecium ATCC 35667 assessed as reduction in bacterial growth incubated for 18 to 24 hrs by broth microdilution method; assay type: functional
# Outline: as §1, with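 “h. MIC was the lowest concentration with no visible growth (n ≥ 3).” for “h.”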
# [4] = system: Bacillus subtilis; experiment: Antibacterial activity against Bacillus subtilis ATCC 6051 assessed as reduction in bacterial growth incubated for 18 to 24 hrs by broth microdilution method; assay type: functional
# Outline: as §1, with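 “h. MIC was the lowest concentration with no visible growth (n ≥ 3).” for “h.”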
# [5] = system: Escherichia coli; experiment: Antibacterial activity against Escherichia coli ATCC 25922 assessed as reduction in bacterial growth incubated for 18 to 24 hrs by broth microdilution method; assay type: functional; outline: as §1
# [6] = system: Pseudomonas aeruginosa; experiment: Antibacterial activity against Pseudomonas aeruginosa PAO750 PAO397 harbouring delta efflux pump mutant assessed as reduction in bacterial growth incubated for 18 to 24 hrs by broth microdilution method; assay type: functional
# Outline: (§2)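 Broth microdilution in cation-adjusted Mueller Hinton broth. Overnight 37 °C cultures were diluted 50-fold and grown 1.5–3 h to mid-log, then seeded at 5×10^5 CFU mL^-1. Compounds were two-fold serially diluted, final range 0.0039–64 μg mL^-1, in duplicate. Plates were incubated at 37 °C for 18–24 h.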
# [7] = system: Escherichia coli; experiment: Antibacterial activity against Escherichia coli MB4902 harbouring lpxC mutant assessed as reduction in bacterial growth incubated for 18 to 24 hrs by broth microdilution method; assay type: functional; outline: as §2
# [8] = system: Staphylococcus aureus; experiment: Antibacterial activity against Staphylococcus aureus ATCC 25923 assessed as reduction in bacterial growth incubated for 18 to 24 hrs by broth microdilution method; assay type: functional
# Outline: as §1, with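 “h. MIC was the lowest concentration with no visible growth (n ≥ 3).” for “h.”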
# [9] = system: Escherichia coli; experiment: Antibacterial activity against Escherichia coli MB5746 harbouring lpxC and tolC double mutant assessed as reduction in bacterial growth incubated for 18 to 24 hrs by broth microdilution method; assay type: functional; outline: as §2
# [10] = system: Klebsiella pneumoniae; experiment: Antibacterial activity against Klebsiella pneumoniae ATCC 13883 assessed as reduction in bacterial growth incubated for 18 to 24 hrs by broth microdilution method; assay type: functional
# Outline: as §1, with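 “h. MIC was the lowest concentration with no visible growth (n ≥ 3).” for “h.”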
# [11] = Drug uptake in Staphylococcus aureus incubated for 30 to 45 mins by Hoechst 33342 and Syto9 staining based confocal microscopy; assay type: ADME
# Outline: (§3)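 Colonies from LB agar were grown overnight in CAMHB at 37 °C, diluted ~40-fold and grown to OD600 0.4–0.6. Cells were pelleted, washed in HBSS and incubated with probe (50–100 μM) in HBSS at 37 °C for 30–45 min. […] were stained with Hoechst 33342 (5 μg mL^-1) or Syto-9 (10 μM) for 20 min, and membranes with FM4-64FX (5 μg mL^-1) for 5 min on ice. Samples were mounted and imaged by confocal microscopy.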
# [12] = Drug uptake in Escherichia coli AG102 incubated for 30 to 45 mins by Hoechst 33342 and Syto9 staining based confocal microscopy; assay type: ADME; outline: as §3
# [13] = system: Escherichia coli; experiment: Antibacterial activity against Escherichia coli MB5747 harbouring tolC mutant assessed as reduction in bacterial growth incubated for 18 to 24 hrs by broth microdilution method; assay type: functional; outline: as §2
# [14] = Drug uptake in Escherichia coli AG102 incubated for 30 to 45 mins in presence of CCCP by Hoechst 33342 and Syto9 staining based confocal microscopy; assay type: ADME; outline: as §3
SMILES,MIC [1],MIC [2],MIC [3],MIC [4],MIC [5],MIC [6],MIC [7],MIC [8],MIC [9],MIC [10],Drug uptake [11],Drug uptake [12],MIC [13],Drug uptake [14]
CN(C)c1ccc2c(CC(=O)NCc3cn(CCCN4CCN(c5cc6c(cc5F)c(=O)c(C(=O)O)cn6C5CC5)CC4)nn3)cc(=O)oc2c1,32 to 64 µg/mL,32 µg/mL,32 to 64 µg/mL,4 µg/mL,2 µg/mL,2 to 8 µg/mL,2 µg/mL,16 µg/mL,0.5 to 1 µg/mL,4 to 32 µg/mL,Active,Active,0.5 to 1 µg/mL,
O=C(O)c1cn(C2CC2)c2cc(N3CCNCC3)c(F)cc2c1=O [CIPROFLOXACIN],,0.5 to 1 µg/mL,1 to 8 µg/mL,0.06 to 0.313 µg/mL,,,,0.125 to 0.5 µg/mL,,0.015 to 0.06 µg/mL,,,,
O=C(O)c1cn(C2CC2)c2cc(N3CCN(CCCn4cc(CNc5ccc([N+](=O)[O-])c6nonc56)nn4)CC3)c(F)cc2c1=O,32 to 64 µg/mL,32 to 64 µg/mL,32 µg/mL,8 µg/mL,8 µg/mL,4 µg/mL,1 to 4 µg/mL,32 to 64 µg/mL,0.06 to 0.125 µg/mL,8 to 16 µg/mL,Active,Not Active,0.125 to 0.25 µg/mL,Active
[N-]=[N+]=NCCCN1CCN(c2cc3c(cc2F)c(=O)c(C(=O)O)cn3C2CC2)CC1,8 to 64 µg/mL,0.25 to 0.5 µg/mL,16 to 64 µg/mL,0.06 to 0.25 µg/mL,0.06 to 0.25 µg/mL,32 to 64 µg/mL,0.25 to 1 µg/mL,0.25 µg/mL,0.25 to 1 µg/mL,0.125 to 0.25 µg/mL,,,0.25 to 1 µg/mL,
